# Measured values collected from several papers.
# Protocols differ between the studies behind these lines.
# Target: Serine/threonine-protein kinase 26 (STK26, Homo sapiens, UniProt Q9P289)
Structure (SMILES),test,conditions,quantity,result
CO[C@@H]1[C@H](N(C)C(=O)c2ccccc2)C[C@H]2O[C@]1(C)n1c3ccccc3c3c4c(c5c6ccccc6n2c5c31)C(=O)NC4,"enzyme activity, inhibitor",1 µM,inhibition,47%
CC(C)S(=O)(=O)c1ccc2nccc(Nc3ccc4sc(C5CCCC5)nc4c3)c2c1,"enzyme activity, inhibitor",1 µM,activity vs control,84%
Cc1cc(O)c(-c2ccc([C@@H](C)CN(C)C)cc2)c2c1[nH]c(=O)c1sccc12,"enzyme activity, inhibitor",0.1 µM,inhibition,19.3%
CN1CCN(C(=O)c2ccc(NC(=O)Nc3ccc(N(C)c4ccnc(Nc5ccc(CS(C)(=O)=O)cc5)n4)cc3)cc2)CC1,"binding, competition with immobilised ligand",1 µM,remaining binding,11%
CC#CC(=O)N1CCC[C@H]1c1nc(-c2ccc(C(=O)Nc3ccccn3)cc2)c2c(N)nccn12,"enzyme activity, inhibitor",1 µM,inhibition,0%
CCCCC(=O)Nc1ccc(-c2ccc3ncn(CCC)c(=O)c3c2)cn1,"binding, competition with immobilised ligand",0.5 µM,remaining binding,100%
COc1ccc2[nH]c3c4[nH]c5ccc(OC)cc5c4c4c(c3c2c1)C(=O)NC4=O,"binding, competition with immobilised ligand",1 µM,remaining binding,85%
C1=C/COCc2cc(ccc2OCCN2CCCC2)Nc2nccc(n2)-c2cccc(c2)COC/1,binding,0.1 µM,remaining binding,74%
